{"source": "paper PMC8041090", "about": "(SLAS discovery : advancing life sciences R & D, 2016)", "key": {"PP1C [1]": {"molecular_target": "PP1C (Homo sapiens, UniProt P62136)", "sequence (P62136 whole entry)": "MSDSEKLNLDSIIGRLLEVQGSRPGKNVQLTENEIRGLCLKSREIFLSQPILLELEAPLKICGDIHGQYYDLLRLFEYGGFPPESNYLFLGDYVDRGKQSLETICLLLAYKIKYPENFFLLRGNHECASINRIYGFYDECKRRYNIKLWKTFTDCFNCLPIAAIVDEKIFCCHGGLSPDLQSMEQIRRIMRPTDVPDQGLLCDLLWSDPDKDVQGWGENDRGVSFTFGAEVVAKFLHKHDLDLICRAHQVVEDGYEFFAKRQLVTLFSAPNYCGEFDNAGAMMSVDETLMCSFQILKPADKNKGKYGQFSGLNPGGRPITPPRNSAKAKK", "assay": "Radiolabeled phosphoprotein substrate confirmation assay", "type": "biochemical", "in_short": "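Purified PP1C catalytic subunit (working stock kept at −20 °C in tris with 50% glycerol, 2 mM DTT, 0.1 mg/mL BSA, 2 mM MnCl₂) was assayed in single tubes against [³²P]- or [³³P]-phosphorylase A in HEPES pH 7.0 PP1C buffer (BSA, Triton X-100, DTT, ascorbate, MnCl₂). Liberated labelled orthophosphate was quantified and expressed as percentage of DMF-vehicle control activity; serial dilutions, n = 3.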"}, "PP5C [2]": {"molecular_target": "T1, PP5C (Homo sapiens, UniProt P53041)", "T1 sequence (P53041 1-499)": "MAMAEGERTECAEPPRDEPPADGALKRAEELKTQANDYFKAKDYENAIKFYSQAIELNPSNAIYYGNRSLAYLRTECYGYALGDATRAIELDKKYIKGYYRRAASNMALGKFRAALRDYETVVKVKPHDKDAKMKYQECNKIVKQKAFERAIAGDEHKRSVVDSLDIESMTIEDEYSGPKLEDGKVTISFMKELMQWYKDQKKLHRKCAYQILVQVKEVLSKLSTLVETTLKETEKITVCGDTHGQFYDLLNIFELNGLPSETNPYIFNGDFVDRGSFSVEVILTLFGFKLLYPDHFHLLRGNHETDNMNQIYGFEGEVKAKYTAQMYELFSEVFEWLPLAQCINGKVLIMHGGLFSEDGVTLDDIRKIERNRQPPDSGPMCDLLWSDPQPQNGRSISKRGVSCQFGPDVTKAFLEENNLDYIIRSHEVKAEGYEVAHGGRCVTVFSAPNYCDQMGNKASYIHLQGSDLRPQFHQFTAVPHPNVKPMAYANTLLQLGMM", "assay": "PP5C OMFP FLINT inhibition assay, 1536-well uHTS format", "type": "biochemical"}, "PP5C [3]": {"tested_on": "PP5C", "conditions": "read-out: IC50, PP5C; ref [4],[6]; cited from earlier work"}, "PP2AC": {"tested_on": "PP2AC", "conditions": "read-out: IC50, PP2AC; ref [4],[6]; cited from earlier work"}, "PP4C": {"tested_on": "PP4C", "conditions": "read-out: IC50, PP4C; ref [4],[6]; cited from earlier work"}, "PP1C [4]": {"tested_on": "PP1C", "conditions": "read-out: IC50, PP1C; ref [4],[6]; cited from earlier work"}}}
{"smiles": "COc1ccc(NC(=O)C2C3CCC(O3)C2C(=O)O)c(OC)c1", "note": "(stereo not drawn) [SID 93617938, 3-{[(2,4-dimethoxyphenyl)amino]carbonyl}−7-oxabicyclo[2.2.1]heptane-2-carboxylic acid]", "values": [{"measurement": "IC50", "setting": "PP1C [1]", "value": 18.9, "unit": "µM"}]}
{"smiles": "C[C@@]12C(=O)OC(=O)[C@]1(C)[C@H]1CC[C@@H]2O1", "note": "[cantharidin]", "values": [{"measurement": "IC50", "setting": "PP5C [2]", "value": 0.52, "unit": "µM"}]}
{"smiles": "C[C@@](O)(/C=C/[C@H]1CC=CC(=O)O1)[C@@H](C[C@@H](O)\\C=C/C=C\\C=C\\CO)OP(=O)(O)O", "note": "[fostriecin]", "values": [{"measurement": "IC50", "setting": "PP5C [3]", "value": "> 70", "unit": "µM"}, {"measurement": "IC50", "setting": "PP2AC", "value": "< 0.002", "unit": "µM"}, {"measurement": "IC50", "setting": "PP4C", "value": "< 0.002", "unit": "µM"}, {"measurement": "IC50", "setting": "PP1C [4]", "value": "> 70", "unit": "µM"}]}
